Measurements from ChEMBL document CHEMBL4402565, “α-Ketoamides as Broad-Spectrum Inhibitors of Coronavirus and Enterovirus Replication: Structure-Based Design, Synthesis, and Activity Assessment” (J Med Chem, 2020).

How the values were obtained:
[1] = Cytotoxicity against human HeLa Rh cells assessed as reduction in cell viability incubated for 3 days by MTS assay; type: cell-based
[2] = Therapeutic index, ratio of CC50 for human RD cells to EC50 for Enterovirus A71 infected in human RD cells; type: toxicity, cell-based; conditions: read-out: Ratio CC50/EC50
Method in brief: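 RD cells were seeded 24 h ahead in 2% FCS medium, then given compound serial dilutions plus EV-A71 (BRCR) inoculum. After 3 days, MTS was added for 1 h at 37 °C and OD498 read. EC50 was interpolated as the concentration giving 50% protection from CPE. CC50 was measured on uninfected host cells by viability or cytotoxicity kits. Index = CC50/EC50.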

[3] = Therapeutic index, ratio of CC50 for human HuH7 cells expressing T7 RNA polymerase to EC50 for Middle East respiratory syndrome coronavirus infected in human HuH7 cells expressing T7 RNA polymerase; type: toxicity, cell-based; conditions: read-out: Ratio CC50/EC50
[4] = system: rhinovirus A2; assay: Antiviral activity against Human rhinovirus 2 infected in HeLa Rh cells assessed as reduction in virus-induced cytopathic effect incubated for 3 days by MTS assay; type: functional, organism-based; conditions: Rhinovirus A, 72 h
Method in brief: (§1)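 CPE reduction assay. RD (EV-A71) or HeLa Rh (EV-D68, HRV) cells seeded 24 h earlier in medium with 2% FCS; HRV2/HRV14 medium contained 30 mM MgCl₂. Serial compound dilutions added with virus. At 3 days post infection, 5% MTS added for 1 h at 37 °C and OD498 read. EC50 taken as 50% protection versus controls by logarithmic interpolation; morphology also checked microscopically.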

[5] = system: Human coronavirus 229E; assay: Antiviral activity against Human coronavirus 229E infected in HuH7 cells expressing T7 RNA polymerase assessed as reduction in virus-induced cytopathic effect incubated for 48 hrs by Alamar blue based assay; type: functional, organism-based; conditions: Huh-7, 48 h
[6] = Therapeutic index, ratio of CC50 for human HuH7 cells expressing T7 RNA polymerase to EC50 for […] infected in human HuH7 cells expressing T7 RNA polymerase; type: toxicity, cell-based; conditions: read-out: Ratio CC50/EC50
[7] = Therapeutic index, ratio of CC50 for human HuH7 cells expressing T7 RNA polymerase to EC50 for Human coronavirus 229E infected in human HuH7 cells expressing T7 RNA polymerase; type: toxicity, cell-based; conditions: read-out: Ratio CC50/EC50
Method in brief: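 Huh7 cells were infected with HCoV-229E at […] for 1.5 h at 37 °C and washed. Complete DMEM containing inhibitor (0–40 µM) was added. […] CC50 came from a parallel AlamarBlue viability assay normalised to no-inhibitor and 1% Triton X-100 controls. Therapeutic index = CC50/EC50.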

[8] = Cytotoxicity against human RD cells assessed as reduction in cell viability incubated for 3 days by MTS assay; type: cell-based
[9] = system: Middle East respiratory syndrome-related coronavirus; assay: Antiviral activity against Middle East respiratory syndrome coronavirus infected in Vero cells assessed as reduction in virus-induced cytopathic effect incubated for 3 days by non-radioactive cell proliferation assay; type: functional, organism-based; conditions: 72 h
[10] = system: SARS-CoV; assay: Antiviral activity against SARS coronavirus infected in Vero E6 cells assessed as reduction in virus-induced cytopathic effect incubated for 2 days by non-radioactive cell proliferation assay; type: functional, organism-based; conditions: Severe acute respiratory syndrome-related coronavirus, Vero C1008, 48 h
[11] = Therapeutic index, ratio of CC50 for monkey Vero E6 cells to EC50 for SARS coronavirus infected in monkey Vero E6 cells; type: toxicity, cell-based, Vero C1008; conditions: read-out: Ratio CC50/EC50
[12] = Therapeutic index, ratio of CC50 for monkey Vero cells to EC50 for Middle East respiratory syndrome coronavirus infected in monkey Vero cells; type: toxicity, cell-based; conditions: read-out: Ratio CC50/EC50
[13] = system: Enterovirus A71; assay: Antiviral activity against Enterovirus A71 infected in HuH7 cells expressing T7 RNA polymerase assessed as reduction in viral RNA replication incubated for 24 hrs by luciferase reporter gene assay; type: functional, organism-based; conditions: Enterovirus A, Huh-7, 24 h
Method in brief: (§2)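 Huh-T7 cells (DMEM, 2 mM glutamine, penicillin/streptomycin, 10% FCS growth or 2% maintenance, G-418 400 μg·mL⁻¹) transfected with enteroviral replicon. Compound added in growth medium at 40 μM for screening or 0, 1.25, 2.5, 5, 10, 20, 40 μM for EC50. After 24 h, cells lysed and luciferase activity read. Triplicate or quadruplicate, mean ± SD.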

[14] = Antiviral activity against […] infected in HuH7 cells expressing T7 RNA polymerase assessed as reduction in viral RNA replication incubated for 24 hrs by luciferase reporter gene assay; type: functional, organism-based; conditions: B3, Huh-7, 24 h; method in brief: as §2
[15] = system: Middle East respiratory syndrome-related coronavirus; assay: Antiviral activity against Middle East respiratory syndrome coronavirus infected in HuH7 cells expressing T7 RNA polymerase assessed as reduction in virus-induced cytopathic effect incubated for 2 days by non-radioactive cell proliferation assay; type: functional, organism-based; conditions: Huh-7, 48 h
[16] = system: SARS-CoV; assay: Antiviral activity against SARS coronavirus infected in HuH7 cells expressing T7 RNA polymerase assessed as reduction in viral RNA replication incubated for 24 hrs by luciferase reporter gene assay; type: functional, organism-based; conditions: Severe acute respiratory syndrome-related coronavirus, Huh-7, 24 h
Method in brief: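 SARS-CoV replicon (DNA-launched, Renilla luciferase reporter) was transfected into Huh-T7 cells at 80–90% confluency. Compound at 0, 1.25, 2.5, 5, 10, 20 or 40 µM in growth medium was added after transfection. At 24 h, cells were lysed and luciferase activity measured. Runs were in triplicate or quadruplicate, reported as mean ± SD.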

[17] = Cytotoxicity against human HuH7 cells expressing T7 RNA polymerase assessed as reduction in cell viability incubated for 2 days by non-radioactive cell proliferation assay; type: cell-based, Huh-7
[18] = Inhibition of SARS coronavirus M protease using Dabcyl-KTSAVLQ-SGFRKM-E(Edans)-NH2 as substrate incubated for 10 mins by fluorospectrometry; parameters: species or system Severe acute respiratory syndrome-related coronavirus
Method in brief: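 FRET cleavage assay with 0.5 µM recombinant SARS-CoV Mpro (authentic termini) in 20 mM Tris-HCl, 100 mM NaCl, 1 mM EDTA, 1 mM DTT, pH 7.3. Enzyme was preincubated with inhibitor (0–100 µM) for 10 min at 37 °C, then 20 µM final substrate was added. Fluorescence was read at ex 360/em 460 nm. Triplicate, mean ± SD; IC50 from curve fitting.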

[19] = Inhibition of human coronavirus NL63 M protease using Dabcyl-KTSAVLQ-SGFRKM-E(Edans)-NH2 as substrate incubated for 10 mins by fluorospectrometry
Method in brief: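 0.5 μM final HCoV-NL63 Mpro preincubated 10 min at 37 °C with inhibitor (0–100 μM) in pH 7.3 Tris buffer (100 mM NaCl, 1 mM EDTA, 1 mM DTT). Cleavage of 20 μM Dabcyl-KTSAVLQ↓SGFRKM-E(Edans)-NH₂ followed by fluorescence at 460 nm with 360 nm excitation. IC50 from triplicate measurements, mean ± SD.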

[20] = Inhibition of […] protease 3C using DabcylKEALFQ-GPPQF-E(Edans)-NH2 as substrate incubated for 10 mins by fluorospectrometry; parameters: species or system Coxsackievirus
Method in brief: (§3)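 FRET cleavage assay in 20 mM Tris-HCl, 100 mM NaCl, 1 mM EDTA, 1 mM DTT, pH 7.3. Final enzyme 2 μM for CVB3 3Cpro or 3 μM for EV-A71 3Cpro, preincubated with inhibitor (0–100 μM) for 10 min at 37 °C. Reaction started with 20 μM final Dabcyl-KEALFQ↓GPPQF-E(Edans)-NH₂. Edans dequenching read at ex 360/em 460 nm. Triplicate, mean ± SD.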

[21] = Inhibition of Enterovirus A71 protease 3C using DabcylKEALFQ-GPPQF-E(Edans)-NH2 as substrate incubated for 10 mins by fluorospectrometry; method in brief: as §3
[22] = Therapeutic index, ratio of CC50 for human HeLa Rh cells to EC50 for Human rhinovirus 14 infected in human HeLa Rh cells; type: toxicity, cell-based; conditions: read-out: Ratio CC50/EC50
[23] = Therapeutic index, ratio of CC50 for human HeLa Rh cells to EC50 for Enterovirus D68 infected in human HeLa Rh cells; type: toxicity, cell-based; conditions: read-out: Ratio CC50/EC50
[24] = system: rhinovirus B14; assay: Antiviral activity against Human rhinovirus 14 infected in HeLa Rh cells assessed as reduction in virus-induced cytopathic effect incubated for 3 days by MTS assay; type: functional, organism-based; conditions: Rhinovirus B, 72 h; method in brief: as §1
[25] = Antiviral activity against […] infected in HuH7 cells expressing T7 RNA polymerase assessed as reduction in virus-induced cytopathic effect incubated for 2 days by non-radioactive cell proliferation assay; type: functional, organism-based; conditions: B3, Huh-7, 48 h
[26] = system: enterovirus D68; assay: Antiviral activity against Enterovirus D68 infected in HeLa Rh cells assessed as reduction in virus-induced cytopathic effect incubated for 3 days by MTS assay; type: functional, organism-based; conditions: Enterovirus D, 72 h; method in brief: as §1
[27] = Therapeutic index, ratio of CC50 for human HeLa Rh cells to EC50 for Human rhinovirus 2 infected in human HeLa Rh cells; type: toxicity, cell-based; conditions: read-out: Ratio CC50/EC50
[28] = system: Enterovirus A71; assay: Antiviral activity against Enterovirus A71 infected in RD cells assessed as reduction in virus-induced cytopathic effect incubated for 3 days by MTS assay; type: functional, organism-based; conditions: Enterovirus A, 72 h; method in brief: as §1

Structure (SMILES): O=C(/C=C/c1ccccc1)N[C@@H](Cc1ccccc1)C(=O)N[C@@H](C[C@@H]1CCNC1=O)C(=O)C(=O)NCc1ccccc1
- CC50 at 72 h [1]: 35.5 µM
- selectivity ratio [2]: > 10
- selectivity ratio [3]: > 10
- EC50 [4]: 5.6 µM
- EC50 [5]: 11.8 µM
- selectivity ratio [6]: > 10
- selectivity ratio [7]: > 10
- CC50 at 72 h [8]: 97 µM
- EC50 [9]: 13.4 µM
- EC50 [10]: 5.8 µM
- selectivity ratio [11]: > 10
- selectivity ratio [12]: > 10
- EC50 [13]: 4.5 µM
- EC50 [14]: 4.5 µM
- EC50 [15]: 0.0048 µM
- EC50 [16]: 2 µM
- CC50 at 48 h [17]: > 265 µM
- IC50 [18]: 1.95 µM
- IC50 [19]: > 50 µM
- IC50 [20]: 6.56 µM
- IC50 [21]: 1.22 µM
- selectivity ratio [22]: > 15
- selectivity ratio [23]: > 10
- EC50 [24]: 4.3 µM
- EC50 [25]: 14 µM
- EC50 [26]: 0.48 µM
- selectivity ratio [27]: > 15
- EC50 [28]: 9.8 µM
